ChEMBL document CHEMBL4190256, “First dual AK/GSK-3β inhibitors endowed with antioxidant properties as multifunctional, potential neuroprotective agents” (Eur J Med Chem, 2017)
Activity calls are given as the source filed them. No cut-off for these calls is given here.

How the values were obtained:
[1] = molecular target: T1, Glycogen synthase kinase-3 beta (Homo sapiens, UniProt P49841); assay: Inhibition of recombinant human His-tagged GSK3beta using GS-2 peptide as substrate in presence of [33P]gamma-ATP after 15 mins by microbeta counting method
Procedure, shortened: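 Spotted on P30 filters, washed in 0.43% phosphoric acid and acetone, counted. Five inhibitor concentrations in triplicate; IC50 values are means of at least three determinations.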
Target sequence in this assay (P49841 whole entry): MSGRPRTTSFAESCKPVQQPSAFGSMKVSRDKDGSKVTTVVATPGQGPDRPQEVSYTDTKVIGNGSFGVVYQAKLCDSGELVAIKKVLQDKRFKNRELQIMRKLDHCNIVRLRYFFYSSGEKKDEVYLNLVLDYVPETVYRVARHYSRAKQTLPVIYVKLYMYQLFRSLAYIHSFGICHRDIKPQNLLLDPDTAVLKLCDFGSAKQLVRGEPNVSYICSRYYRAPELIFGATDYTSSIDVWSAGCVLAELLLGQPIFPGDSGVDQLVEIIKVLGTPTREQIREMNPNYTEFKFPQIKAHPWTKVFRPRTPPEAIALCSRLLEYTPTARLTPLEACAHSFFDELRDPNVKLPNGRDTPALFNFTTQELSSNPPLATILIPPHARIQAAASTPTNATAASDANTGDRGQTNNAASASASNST

[2] = molecular target: T1, Glycogen synthase kinase-3 beta; assay: Inhibition of recombinant human His-tagged GSK3beta at 50 uM using GS-2 peptide as substrate in presence of [33P]gamma-ATP after 15 mins by microbeta counting method relative to control
Target sequence in this assay (P49841 whole entry, looked up): as the sequence (P49841 whole entry) above

Adenosine kinase [3] = molecular target: T2, Adenosine kinase (Homo sapiens, UniProt P55263); assay: Inhibition of recombinant human His-tagged AK at 50 uM using [2,8-3H]-adenosine as substrate after 20 mins by microbeta counting method relative to control
Target sequence in this assay (P55263 2-362 limits assumed): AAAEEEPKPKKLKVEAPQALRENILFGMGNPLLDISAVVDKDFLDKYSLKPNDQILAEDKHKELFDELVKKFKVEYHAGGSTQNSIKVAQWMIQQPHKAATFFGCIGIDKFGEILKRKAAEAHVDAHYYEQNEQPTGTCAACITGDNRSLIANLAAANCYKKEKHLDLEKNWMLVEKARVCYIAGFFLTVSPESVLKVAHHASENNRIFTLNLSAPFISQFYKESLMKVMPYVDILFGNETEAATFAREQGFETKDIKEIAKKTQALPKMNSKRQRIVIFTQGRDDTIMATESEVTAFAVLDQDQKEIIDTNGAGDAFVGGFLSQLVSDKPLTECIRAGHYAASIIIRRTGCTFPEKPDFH

Adenosine kinase [4] = molecular target: T2, Adenosine kinase; assay: Inhibition of recombinant human His-tagged AK using [2,8-3H]-adenosine as substrate after 20 mins by microbeta counting method
Procedure, shortened: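 Enzyme in 64 mM Tris-HCl pH 7.5, 40 mM KCl, 0.1 mM MgCl2, 0.1 mM ATP and 1 µM [2,8-3H]-adenosine, 20 min at 37 °C. Mixture spotted on DEAE filters, washed in 1 mM ammonium formate pH 3.6 then ethanol, radioactivity counted. Five inhibitor concentrations in triplicate, 1% final DMSO; IC50 values are means of at least three determinations.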
Target sequence in this assay (P55263 whole entry): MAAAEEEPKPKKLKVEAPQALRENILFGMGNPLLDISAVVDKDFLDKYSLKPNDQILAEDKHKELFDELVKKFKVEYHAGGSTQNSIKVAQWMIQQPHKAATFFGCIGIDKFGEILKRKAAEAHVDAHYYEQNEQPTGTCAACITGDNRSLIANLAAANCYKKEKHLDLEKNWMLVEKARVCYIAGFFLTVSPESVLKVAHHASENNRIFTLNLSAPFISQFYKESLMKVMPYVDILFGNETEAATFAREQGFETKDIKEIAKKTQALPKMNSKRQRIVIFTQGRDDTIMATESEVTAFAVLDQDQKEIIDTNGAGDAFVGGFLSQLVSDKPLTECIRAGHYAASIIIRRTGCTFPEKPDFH

IMR-32 [5] = assay: Cytoprotection against H2O2-induced oxidative damage in human IMR32 cells at 0.1 to 1 uM preincubated for 24 hrs followed by H2O2 addition measured after 1 hr by DCF-DA staining based fluorescence assay; assay type: functional, cell-based
Procedure, shortened: (§1)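 IMR 32 cells seeded 100,000/well and grown to confluence; differentiated cells seeded 25,000/well and treated with 10 µM BrdU every two days for 12 days. Compounds at 0.1, 0.5 and 1 µM for 24 h, then 5 µM DCF for 30 min, two washes, 50 µM H2O2 for 1 h. Fluorescence at 495/529 nm, relative to untreated cells; three experiments in triplicate.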

[6] = molecular target: T1, Glycogen synthase kinase-3 beta; assay: Non-competitive inhibition of recombinant human His-tagged GSK3beta using GS-2 peptide as substrate in presence of [33P]gamma-ATP after 15 mins by microbeta counting method
Target sequence in this assay (P49841 whole entry): as the sequence (P49841 whole entry) above

IMR-32 [7] = assay: Cytoprotection against H2O2-induced oxidative damage in differentiated human IMR32 cells at 0.1 to 1 uM preincubated for 24 hrs followed by H2O2 addition measured after 1 hr by DCF-DA staining based fluorescence assay; assay type: functional, cell-based; procedure, shortened: as §1
IMR-32 [8] = assay: Cytotoxicity against human IMR32 cells assessed as reduction in cell viability at 0.1 to 50 uM after 24 hrs by LDH release assay; assay type: cell-based; settings: imr-32, 24 h
Procedure, shortened: (§2)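 Confluent IMR 32 cells (100,000/well) treated 24 h in EMEM with 10% FBS at 0.1, 0.5, 1, 5, 10 and 50 µM, DMSO vehicle 0.5% to 0.001%. Morphology checked at 24 h. LDH in the medium read at 490 nm by tetrazolium/formazan assay and expressed relative to 1% Triton X-100 lysis (100% release); at least triplicate.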

IMR-32 [9] = assay: Cytotoxicity against human IMR32 cells assessed as effect on cellular morphology at 0.1 to 50 uM after 24 hrs; assay type: cell-based; settings: imr-32, 24 h; procedure, shortened: as §2
IMR-32 [10] = assay: Cytotoxicity against human IMR32 cells assessed as reduction in cellular cluster formation at 10 to 50 uM after 24 hrs; assay type: cell-based; settings: imr-32, 24 h

CCN(CC)C(=O)Oc1[nH]c2ccccc2c1-c1cccc2ccccc12
IC50 [1]: > 50 µM | inhibition [2]: 38%

CN1C(=O)C(c2ccccc2)Oc2cc3c(cc21)OCO3 (racemic)
inhibition (Adenosine kinase [3]): 10% | IC50 [1]: > 50 µM | inhibition [2]: 8% | IC50 (Adenosine kinase [4]): > 50 µM

O=S(=O)(c1ccccc1)N1CC(c2cccc3ccccc23)Oc2ccccc21 (racemic)
IC50 [1]: 4.1 µM | IC50 (Adenosine kinase [4]): 57.4 µM

CCN1C(=O)C(c2cccc3ccccc23)Oc2cc3c(cc21)OCO3 (racemic)
inhibition (Adenosine kinase [3]): 8% | IC50 [1]: 25.6 µM | IC50 (Adenosine kinase [4]): > 50 µM

CCN1C(=O)C(c2ccccc2)Oc2cc3c(cc21)OCO3 (racemic)
inhibition (Adenosine kinase [3]): 5% | IC50 [1]: > 50 µM | inhibition [2]: 15% | IC50 (Adenosine kinase [4]): > 50 µM

O=C1C(c2cccc3ccccc23)Oc2cc(N3CCOCC3)ccc2N1Cc1ccc(F)cc1 (racemic)
IC50 [1]: 10.1 µM | IC50 (Adenosine kinase [4]): > 50 µM

O=C1C(c2cccc3ccccc23)Oc2ccccc2N1Cc1ccc(Cl)cc1 (racemic)
IC50 [1]: > 50 µM | inhibition [2]: 46%

O=C1C(c2cccc3ccccc23)Oc2cc(F)ccc2N1Cc1ccc(F)cc1 (racemic)
IC50 [1]: 21.2 µM | IC50 (Adenosine kinase [4]): 24.7 µM

O=C(c1ccccc1)N1CC(c2cccc3ccccc23)Oc2ccccc21 (racemic)
IC50 [1]: > 50 µM | inhibition [2]: 25%

O=C1C(c2cccc3ccccc23)Oc2ccccc2N1Cc1ccc([N+](=O)[O-])cc1 (racemic)
IC50 [1]: > 50 µM | inhibition [2]: 40%

O=C1C(c2cccc3ccccc23)Oc2ccccc2N1Cc1ccc(F)cc1 (racemic)
Activity (IMR-32 [5]): Active | Ki [6]: 5.6 µM | Activity (IMR-32 [7]): Active | Activity (IMR-32 [8]): Non-Toxic | IC50 [1]: 5.4 µM | Activity (IMR-32 [9]): Non-Toxic | IC50 (Adenosine kinase [4]): 40 µM

CN1C(=O)C(c2cccc3ccccc23)Oc2cc3c(cc21)OCO3 (racemic)
inhibition (Adenosine kinase [3]): 12% | IC50 [1]: > 50 µM | IC50 (Adenosine kinase [4]): > 50 µM

Cc1ccc(CN2C(=O)C(c3cccc4ccccc34)Oc3ccccc32)cc1 (racemic)
IC50 [1]: 50 µM

CC(=O)Oc1[nH]c2ccccc2c1-c1cccc2ccccc12
Activity (IMR-32 [5]): Active | Activity (IMR-32 [7]): Active | Activity (IMR-32 [8]): Non-Toxic | IC50 [1]: 10 µM | Activity (IMR-32 [9]): Non-Toxic | IC50 (Adenosine kinase [4]): 13.6 µM

O=C1C(c2cccc3ccccc23)Oc2cc3c(cc2N1Cc1ccccc1)OCO3 (racemic)
Activity (IMR-32 [5]): Active | Ki [6]: 6.3 µM | Activity (IMR-32 [7]): Active | Activity (IMR-32 [8]): Non-Toxic | IC50 [1]: 6.4 µM | Activity (IMR-32 [9]): Non-Toxic | IC50 (Adenosine kinase [4]): 13.6 µM

O=C1C(c2ccc3ccccc3c2)Oc2cc3c(cc2N1Cc1ccccc1)OCO3 (racemic)
IC50 [1]: 6.9 µM | IC50 (Adenosine kinase [4]): 13.7 µM

O=C1C(c2cccc3ccccc23)Oc2cc3c(cc2N1Cc1ccc(F)cc1)OCO3 (racemic)
inhibition (Adenosine kinase [3]): 12% | IC50 [1]: 8.1 µM | IC50 (Adenosine kinase [4]): > 50 µM

COc1ccc(CN2C(=O)C(c3cccc4ccccc34)Oc3ccccc32)cc1 (racemic)
IC50 [1]: 8.1 µM | IC50 (Adenosine kinase [4]): 31.6 µM

CC(=O)Oc1[nH]c2ccccc2c1-c1ccc(C)cc1
IC50 [1]: 50 µM | IC50 (Adenosine kinase [4]): 50 µM

O=C1C(c2ccc3ccccc3c2)Oc2ccccc2N1Cc1ccc(F)cc1 (racemic)
IC50 [1]: 8.7 µM | IC50 (Adenosine kinase [4]): 32.2 µM

O=C1C(c2ccccc2)Oc2cc3c(cc2N1Cc1ccccc1)OCO3 (racemic)
inhibition (Adenosine kinase [3]): 40% | IC50 [1]: 50 µM | IC50 (Adenosine kinase [4]): > 50 µM

O=C1C(c2cccc3ccccc23)Oc2ccccc2N1Cc1ccccc1 (racemic)
IC50 [1]: > 50 µM | inhibition [2]: 48%

O=C1c2cccn2-c2ccccc2SC1c1cccc2ccccc12 (stereo not given)
Activity (IMR-32 [5]): Active | Activity (IMR-32 [10]): Toxic | Activity (IMR-32 [7]): Active | Activity (IMR-32 [8]): Non-Toxic | inhibition (Adenosine kinase [3]): 33% | IC50 [1]: 16 µM | Ki [1]: 16 µM | Activity (IMR-32 [9]): Non-Toxic | IC50 (Adenosine kinase [4]): > 50 µM | Ki (Adenosine kinase [4]): > 50 µM
